Data set [1] addresses T1, E-selectin (Homo sapiens) (UniProt P16581).
T1 sequence (whole entry): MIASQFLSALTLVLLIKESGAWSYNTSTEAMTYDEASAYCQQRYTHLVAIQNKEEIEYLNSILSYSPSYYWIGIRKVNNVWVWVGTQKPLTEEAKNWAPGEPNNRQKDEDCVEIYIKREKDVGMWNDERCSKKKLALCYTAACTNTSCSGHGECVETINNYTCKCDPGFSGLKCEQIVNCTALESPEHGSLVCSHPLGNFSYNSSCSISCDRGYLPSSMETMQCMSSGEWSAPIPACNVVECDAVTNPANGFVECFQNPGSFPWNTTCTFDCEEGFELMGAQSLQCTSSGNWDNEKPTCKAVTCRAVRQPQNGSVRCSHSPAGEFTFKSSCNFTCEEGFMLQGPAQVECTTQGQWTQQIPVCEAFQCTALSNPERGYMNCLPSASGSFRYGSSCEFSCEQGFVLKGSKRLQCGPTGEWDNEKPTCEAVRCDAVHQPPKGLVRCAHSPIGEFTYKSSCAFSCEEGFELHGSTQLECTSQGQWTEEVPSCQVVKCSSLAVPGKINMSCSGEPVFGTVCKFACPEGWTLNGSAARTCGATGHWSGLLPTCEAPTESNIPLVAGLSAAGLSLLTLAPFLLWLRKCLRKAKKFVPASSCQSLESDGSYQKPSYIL
The experiment in a line: In vitro inhibitory potency compared to PMA induced Selectin E expression in human endothelial cells (ELISA assay) at 1 uM. The class given is cell-based. The settings on record: Endothelial cell. In short, it runs like this: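 HUVEC whole-cell ELISA with PMA substituted for TNFα as inducer. Compound preincubated 24 h at 37 °C, then 6 h induction at 37 °C. E-selectin detected with mouse monoclonal antibody and HRP anti-mouse IgG, OPD development, A490. Value given as percent inhibition at a single concentration of 1 µM.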
(In general: In an ELISA, binding on a coated surface is turned into a signal by an enzyme label.)

The nature of data set [2]: Solubility in pH 7.4 buffer. The data set is classed as physicochemical.
Data set [3] has as its system Mus musculus. The experiment in a line: Efficacy in serum sICAM-1 at 30 mg/kg of oral dosing in an inhaled allergen-induced cell influx in 6 mice. The class given is functional. The essentials: (§1)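 Mouse inhaled-allergen model. Compounds or vehicle (0.2% methylcellulose) given orally 18 h and 1 h before the first of two allergen inhalations. Lungs lavaged 24-27 h after the first inhalation. Read-outs were lavage cell count (no./µL), neutrophil and eosinophil percentages, and soluble ICAM-1 in serum and BAL 24 h after antigen. Values are mean ± SE.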

The subject of data set [4] is Mus musculus. The experiment in a line: % Efficacy in neutrophils at 3 mg/kg of oral dosing in an inhaled allergen-induced cell influx in 7 mice. The data set is classed as functional. In short, it runs like this: as §1
The subject of data set [5] is Mus musculus. The experiment in a line: % Efficacy in neutrophils at 0.3 mg/kg of oral dosing in an inhaled allergen-induced cell influx in 7 mice. The class given is functional. In short, it runs like this:
as §1

Data set [6] concerns Mus musculus. The experiment in a line: % Efficacy in eosinophils at 0.3 mg/kg of oral dosing in an inhaled allergen-induced cell influx in 7 mice. The class given is functional, Eosinophil. In short, it runs like this: as §1
Data set [7] addresses T2, E-selectin (Homo sapiens, UniProt P16581).
T2 sequence (P16581 whole entry): T1 sequence (whole entry)
The experiment in a line: Inhibition of selectin E in human endothelial cells. The class given is cell-based, Endothelial cell. In short, it runs like this: (§2)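 Whole-cell ELISA on primary HUVECs plated at 5 × 10^4 cells/mL in EBM/2% FBS with growth supplements. Compound preincubated 24 h at 37 °C, then inducer added (TNFα at 5 ng/mL final, or IL-1β or PMA in its place) for 6 h at 37 °C. Mouse monoclonal anti-E-selectin, anti-ICAM-1 or anti-VCAM-1 was applied overnight at 4 °C, then HRP anti-mouse IgG. Detection with OPD, A490. Triplicate assays.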

In data set [8] the test system is Mus musculus. The experiment in a line: Efficacy in lavage cells at 0.3 mg/kg of oral dosing in an inhaled allergen-induced cell influx in 7 mice. The data set is classed as functional. In short, it runs like this: as §1
Data set [9] has as its system Mus musculus. The experiment in a line: Efficacy in lavage cells at 3 mg/kg of oral dosing in an inhaled allergen-induced cell influx in 7 mice. The class given is functional. The essentials: as §1
Data set [10] concerns Mus musculus. The experiment in a line: Efficacy in lBAL sICAM-1 at 0.3 mg/kg of oral dosing in an inhaled allergen-induced cell influx in 7 mice. The class given is functional. The essentials: as §1
Data set [11] is described as follows: Toxicity in HUVEC cell lysates. The settings on record: human. The class given is cell-based, Lysate.
The test system of data set [12] is Mus musculus. The experiment in a line: % Efficacy in neutrophils at 30 mg/kg of oral dosing in an inhaled allergen-induced cell influx in 6 mice. The data set is classed as functional. In short, it runs like this:
as §1

Data set [13] has as its system Mus musculus. The experiment in a line: Efficacy in lBAL sICAM-1 at 3 mg/kg of oral dosing in an inhaled allergen-induced cell influx in 7 mice. The data set is classed as functional. The essentials: as §1
For data set [14], the system named is Mus musculus. The experiment in a line: Efficacy in serum sICAM-1 at 3 mg/kg of oral dosing in an inhaled allergen-induced cell influx in 7 mice. The class given is functional. The essentials:
as §1

The test system of data set [15] is Mus musculus. The experiment in a line: % Efficacy in eosinophils at 3 mg/kg of oral dosing in an inhaled allergen-induced cell influx in 7 mice. The data set is classed as functional, Eosinophil. In short, it runs like this:
as §1

The target of data set [16] is T2, E-selectin. The experiment in a line: In vitro inhibitory potency compared to TNF-alpha induced Selectin E expression in human endothelial cells (ELISA assay). The class given is cell-based, Endothelial cell. In short, it runs like this:
as §2

For data set [17], the system named is Mus musculus. The experiment in a line: Efficacy in lBAL sICAM-1 at 30 mg/kg of oral dosing in an inhaled allergen-induced cell influx in 6 mice. The data set is classed as functional. In short, it runs like this: as §1
In data set [18] the target is T2, E-selectin. The experiment in a line: In vitro inhibitory potency compared to IL1-beta induced Selectin E in human endothelial cells (ELISA assay). The data set is classed as cell-based, Endothelial cell. In short, it runs like this: as §2
For data set [19], the target named is T3, Intercellular adhesion molecule 1 (Homo sapiens, UniProt P05362). The experiment in a line: Inhibition of intercellular adhesion molecule-1 (ICAM1) in human endothelial cells. The data set is classed as cell-based, Endothelial cell. The essentials: as §2
T3 sequence (P05362 whole entry): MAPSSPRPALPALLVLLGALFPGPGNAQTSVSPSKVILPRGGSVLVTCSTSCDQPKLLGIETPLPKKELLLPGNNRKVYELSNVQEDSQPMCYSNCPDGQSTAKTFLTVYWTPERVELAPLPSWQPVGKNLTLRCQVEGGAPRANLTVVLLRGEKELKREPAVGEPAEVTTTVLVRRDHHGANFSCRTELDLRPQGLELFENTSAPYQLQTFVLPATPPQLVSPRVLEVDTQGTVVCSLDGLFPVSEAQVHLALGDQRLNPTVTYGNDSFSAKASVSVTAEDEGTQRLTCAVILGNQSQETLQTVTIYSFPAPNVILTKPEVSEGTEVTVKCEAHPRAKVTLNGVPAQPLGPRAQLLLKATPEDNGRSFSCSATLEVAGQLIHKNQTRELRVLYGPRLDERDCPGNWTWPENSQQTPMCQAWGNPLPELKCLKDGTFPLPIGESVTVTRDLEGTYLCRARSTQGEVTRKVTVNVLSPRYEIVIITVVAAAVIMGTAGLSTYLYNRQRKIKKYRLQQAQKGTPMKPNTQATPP
The target of data set [20] is T3, Intercellular adhesion molecule 1. The experiment in a line: In vitro inhibitory potency compared to PMA induced Intercellular adhesion molecule-1 in human endothelial cells (ELISA assay). The data set is classed as cell-based, Endothelial cell. The essentials: as §2
Data set [21] has the same target. The experiment in a line: In vitro inhibitory potency compared to TNF-alpha induced Intercellular adhesion molecule-1 in human endothelial cells (ELISA assay). The class given is cell-based, Endothelial cell. The essentials:
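Primary HUVECs seeded at 5 × 10^4 cells/mL in EBM/2% FBS with supplements. After 24 h of compound at 37 °C, TNFα was added to 5 ng/mL final for 6 h at 37 °C. Cell-surface ICAM-1 was detected with a mouse monoclonal antibody, then HRP anti-mouse IgG and OPD, with absorbance at 490 nm. Triplicate determinations.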

Data set [22] shares this target. The experiment in a line: In vitro inhibitory potency compared to IL1-beta induced Intercellular adhesion molecule-1 in human endothelial cells (ELISA assay). The data set is classed as cell-based, Endothelial cell. In short, it runs like this: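 Primary HUVECs seeded at 5 × 10^4 cells/mL in EBM/2% FBS with EGF, bovine brain extract and gentamicin. Compound added next day for 24 h at 37 °C, then inducer (IL-1β or PMA, level not stated) for 6 h at 37 °C. Whole-cell ELISA used mouse monoclonal anti-ICAM-1 or anti-VCAM-1, HRP donkey anti-mouse IgG and OPD, read at 490 nm. Run in triplicate.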

The test system of data set [23] is Mus musculus. The experiment in a line: % Efficacy in eosinophils at 30 mg/kg of oral dosing in an inhaled allergen-induced cell influx in 6 mice. The data set is classed as functional, Eosinophil. In short, it runs like this: as §1
Data set [24] relates to Mus musculus. The experiment in a line: Efficacy in serum sICAM-1 at 0.3 mg/kg of oral dosing in an inhaled allergen-induced cell influx in 7 mice. The class given is functional. In short, it runs like this:
as §1

Structures are written as SMILES. ≈ marks a conversion by molar mass, not a printed value. Where “and” joins values, the source holds several entries; their conditions need not be identical. Equal values may be shown once. Bounds are passed on as bounds.

As to `NC(=O)c1cc2c(Oc3ccc(Br)cc3)cncc2s1`, the inhibition in data set [1] came out at 48%. The compound further came in with a solubility in data set [2] of 0.46 µg/mL (≈ 1.32 µM). In addition, the Efficacy in the data set on Mus musculus [3] is 18.8 µg/mL and 18.5 µg/mL; with Mus musculus [4], 60%; with Mus musculus [5] it was 44%; in the data set with Mus musculus [6], 19%; in the data set with Mus musculus [8], 282 number ul-1; in the data set with Mus musculus [9], 319 number ul-1. In addition, the Efficacy is 2.67 µg/mL in the data set on Mus musculus [10]; 38% and 57% in the data set with Mus musculus [12]; 2.68 µg/mL with Mus musculus [13]; 21.3 µg/mL with Mus musculus [14]; 14% in the data set with Mus musculus [15]; 1.74 µg/mL and 1.99 µg/mL in the data set on Mus musculus [17]. The Efficacy was 8% and 9% in the data set on Mus musculus [23]; 20.7 µg/mL in the data set with Mus musculus [24]. The IC50 against E-selectin [7] is 4 nM; in [11] it was over 100000 nM; against E-selectin [16], 4 nM; against E-selectin [18] it was 6 nM; in [19], 5 nM; in data set [20], 6 nM. Also, the IC50 in [21] and in [22] was 3 nM in each case.

For orientation: inhibition means how much of the control response was suppressed. Broadly, the solubility is the dissolved amount per volume that the medium holds. As a reminder, the IC50 is the concentration that gives 50% inhibition. A higher IC50 goes with a need for much substance.
